Shown are actives, neighbours in structure and some others; about 2.8% of the full set was active somewhere.
Measles CPE: compounds protecting cells from measles virus cytopathic effect, primary screen, measles RdRp inhibitor project, single point, MLSMR library, absorbance | Measles virus-infected cells, CPE protection | 140,000 tested, 1.5% active | protection (pct of control), % at 4 µM; in the data active = protection mostly above about 24%, no sharp cut-off; inactive = mostly below about 26%
Rad51 HR inh: human RAD51 strand exchange inhibitors, primary screen, biochemical, fluorescence; DNA repair protein RAD51 homolog 1 (Homo sapiens), Q06609; hRad51 DNA strand exchange, fluorescence dequenching; AID 1385, 2008; inhibition, % at 10 µM; 200,000 tested, 0.085% active;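 active = inhibition above 40% at the single screening dose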
Target sequence (Q06609 whole entry, looked up): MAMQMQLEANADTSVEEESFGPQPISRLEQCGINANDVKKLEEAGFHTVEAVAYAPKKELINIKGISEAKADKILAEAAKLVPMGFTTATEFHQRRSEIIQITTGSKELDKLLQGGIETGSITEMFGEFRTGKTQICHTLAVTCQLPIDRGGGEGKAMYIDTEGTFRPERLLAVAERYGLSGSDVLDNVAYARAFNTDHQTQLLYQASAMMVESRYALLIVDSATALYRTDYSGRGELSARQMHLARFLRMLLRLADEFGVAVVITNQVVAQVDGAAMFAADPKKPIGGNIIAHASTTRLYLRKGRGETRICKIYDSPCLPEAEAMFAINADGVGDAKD
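Material: hRad51 filaments on single-stranded DNA; Reagent: Donor/quencher-labelled 47-bp dsDNA substrate; Compound: 10 µM final, single point; Schedule: 37 °C 15-min filament assembly, 30-min compound preincubation, 15-min exchange; Technique: FRET fluorescence, excitation 485 nm, emission 520 nm; Benchmarks: control wells and blank wells on each plate.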
NPY2 pot ag: NPY-Y2 potentiators or agonists, primary screen, cell-based; AID 1359, 2008; 220,000 tested, 0.45% active; Neuropeptide Y receptor type 2 (Homo sapiens), P49146; cells expressing NPY-Y2, potentiator/agonist read-out; activation, % at 3.6 µM; in the data active = activation above about 27%;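 note: cells stimulated with NPY near EC25 plus isoproterenol at EC100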
Target sequence (P49146 whole entry, looked up): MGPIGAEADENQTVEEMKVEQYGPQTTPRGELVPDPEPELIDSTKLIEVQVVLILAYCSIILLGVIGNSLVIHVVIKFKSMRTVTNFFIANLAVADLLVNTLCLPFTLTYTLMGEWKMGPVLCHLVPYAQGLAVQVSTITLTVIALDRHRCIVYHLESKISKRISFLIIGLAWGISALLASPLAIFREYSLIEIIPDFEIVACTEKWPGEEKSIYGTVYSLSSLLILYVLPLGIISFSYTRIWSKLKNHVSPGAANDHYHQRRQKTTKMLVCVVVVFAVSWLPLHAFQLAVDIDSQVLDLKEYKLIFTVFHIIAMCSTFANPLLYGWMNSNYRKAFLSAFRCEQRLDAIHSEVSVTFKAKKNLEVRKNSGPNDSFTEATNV
NPY-Y1 PAM-ag: NPY-Y1 receptor potentiators or agonists, primary screen, cell-based. AID 1304, 2008. Neuropeptide Y receptor type 1 (Homo sapiens), P25929. NPY-Y1 expressing cells, potentiator/agonist activation. 220,000 tested, 0.37% active. activation, % at 3.6 µM; in the data active = activation above about 33%, passing the limit was not always enough;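 note: cells stimulated with NPY at EC10 then isoproterenol at EC100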
NPY-Y2 antag: NPY-Y2 receptor antagonists, primary screen, cell-based | inhibition, % at 2.7 µM | NPY-Y2 expressing cells, antagonist mode | Neuropeptide Y receptor type 2 (Homo sapiens), P49146 | 140,000 tested, 0.99% active; in the data active = inhibition above about 17%
NPY Y1 blocker: NPY-Y1 receptor antagonists, primary screen, cell-based; AID 1040, 2008; 200,000 tested, 1% active; inhibition, % at 3.6 µM; HEK293-CNG Y1 cells, membrane potential fluorescence; NPY at EC95, then isoproterenol;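 active = inhibition above the campaign mean inhibition of all tested compounds plus 3 SD, cut at about 20% in these data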
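Material: HEK293 cells with Y1 receptor plus CNG channel; times: compound incubation 1 h at room temperature, readout 45 min post-stimulation; signal: fluorescence, membrane potential probe; read-out basis: fluorescence ratio normalized to % inhibition between controls; benchmarks: full-block control isoproterenol-only wells, zero-block control NPY plus isoproterenol wells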
Of the large screens only hits and unclear results are named; the others gave an inactive call.

Cc1cc(C)n(-c2ccc(C(=O)OCC(=O)NC(c3ccccc3)c3ccccc3)cc2)n1	Measles CPE 51 (no result: Rad51 HR inh)
Cc1nonc1OCCN1CCN(c2ccc([N+](=O)[O-])cc2)CC1	none (no result: Measles CPE, NPY-Y2 antag, NPY Y1 blocker)
CCN(CC(=O)Nc1ccc(C)c(F)c1)CC(=O)NC(C)(C)C	none (no result: Measles CPE, Rad51 HR inh, NPY-Y2 antag)
CCCCNC(=O)C1C2C=CC(C2)C1C(=O)O (centres undefined)	Measles CPE 38.0 (no result: Rad51 HR inh)
Cc1cccn2cc(-c3ccc(S(=O)(=O)N4CCOCC4)cc3)nc12	none
CCOC(=O)c1c(NC(=O)CSc2nnc(C)s2)sc2c1CCCCC2	NPY-Y2 antag 19.5, NPY Y1 blocker 39.2
O=[N+]([O-])c1ccc(N2CCOCC2)cc1NC(c1ccccc1)c1ccccc1	Measles CPE 45
Cc1ccc2c(C(=O)CCl)c(C)[nH]c2c1	none (no result: Measles CPE, NPY-Y2 antag, NPY Y1 blocker)
Cc1cc(/C=N/NC(=O)c2cccs2)c(C)n1-c1ccccc1	Measles CPE 76.9
CCOC(=O)C(C)n1nc(/C=C/c2ccccc2)ccc1=O (centres undefined)	Measles CPE 88
CNc1cc(C)nc(-n2nc(C)cc2C)n1	none
CCOc1ccc(Oc2c(/C=N/NC(=O)COc3ccccc3OC)c(C)nn2-c2ccccc2)cc1	NPY-Y2 antag 26.2, NPY Y1 blocker 30.3
CCOC(=O)C1CCCN(CC(O)COc2ccccc2C(C)=O)C1 (centres undefined)	NPY2 pot ag 37.5, NPY-Y1 PAM-ag 62.0
Cc1cccc(NC(=O)C2CC(=O)N/C(=N/N=C/c3ccco3)S2)c1 (centres undefined)	Measles CPE 30
CCCCCCNCc1c(F)cccc1Cl	Measles CPE 57.3
COCCNC(=O)C1(C)C=CC2(CCCCC2)N1C(=O)c1ccccc1 (centres undefined)	Measles CPE 21.7
Cc1cc(NC(=O)CN2C(=O)CC(c3ccco3)Sc3ccccc32)no1 (centres undefined)	Measles CPE 42.0
CCOc1ccc(C(=O)SC2=NCCS2)cc1	Measles CPE 30.5
Cc1ccc(NC(=O)CN(C)S(=O)(=O)c2cccc3cccnc23)cc1	Measles CPE 49.3
Cc1ccc(SCc2[nH]nc3c2C(c2ccc(C)o2)C(C#N)=C(N)O3)cc1 (centres undefined)	NPY-Y2 antag 79, NPY Y1 blocker 120 (no result: Rad51 HR inh)
S=C(NN=C1C2CC3CC(C2)CC1C3)Nc1ccccc1	none
O=[N+]([O-])c1ccc2c(c1)N([O-])C1(CCCCC1)[N+]2=O	none (no result: Measles CPE, NPY-Y2 antag, NPY Y1 blocker)
COc1ccc(CN(CCN(C)C)Cc2ccccc2)c(OC)c1	NPY-Y2 antag 20.4, NPY Y1 blocker 22.8
COC(=O)c1ccc(N2Cc3ccccc3/C2=N\C(=O)Nc2ccccc2)cc1	none
CC(C)CC(NC(=O)C(NC(=O)C1OC2OC(C)(C)OC2C2OC(C)(C)OC12)C(C)C)C(=O)O (centres undefined)	none (no result: Measles CPE, Rad51 HR inh, NPY-Y2 antag)
COc1ccc([N+](=O)[O-])cc1NC(=O)CSc1ccccc1	Measles CPE 66.2
Cc1ccc(OCc2nc(-c3cccs3)no2)c([N+](=O)[O-])c1	none (no result: Measles CPE, NPY-Y2 antag)
Fc1ccc(Cn2c(-c3cscn3)nc3ccccc32)c(Cl)c1	none
CCOC(=O)c1cc(-c2ccc(OC)cc2)nc2c1c(C)nn2CCC#N	NPY-Y2 antag 19.8, NPY Y1 blocker 25.6
O=C1c2cccc3cccc(c23)C(=O)N1CCN1CCN(CC(O)COc2ccc3ccccc3c2)CC1 (centres undefined)	Measles CPE 57
Cc1cccc(NC(NC(=O)Cc2ccccc2)C(Cl)(Cl)Cl)c1 (centres undefined)	Measles CPE 58.0
CSc1ccccc1NC(=O)c1ccccc1C	none (no result: Measles CPE, NPY-Y2 antag)
O=C(OC(C(=O)NCc1cccs1)c1ccccc1F)c1ccco1 (centres undefined)	Measles CPE 42.0
CCOc1cc(/C=N\NC(=O)Cn2nnc3ccccc32)ccc1O	none (no result: Measles CPE, NPY-Y2 antag)
O=C(c1ccc(F)cc1)c1ccc(N2CCCC2)cc1	NPY Y1 blocker 20.6
Cc1ccccc1NC(=O)c1ccc(CSc2ncccn2)cc1	Measles CPE 45.0
Cc1ccc(CNC(=O)CNC(=O)c2c(C)nn(C)c2Cl)cc1	none (no result: Measles CPE, NPY-Y2 antag)
COc1ccc(-c2ccc(=O)n(CC(=O)NCc3ccco3)n2)cc1	none
C/C(N)=C(/C#N)C(=O)COC(=O)CCCNC(=O)c1ccc(Cl)cc1	none (no result: Measles CPE, NPY-Y2 antag)
O=C(CSc1nnc(-c2ccc(F)cc2)c2ccccc12)Nc1ccccc1Cl	none
O=C(NCC1CCCO1)Nc1ccc2c(c1)OCO2 (centres undefined)	none (no result: Measles CPE, NPY-Y2 antag)
O=S(=O)(Nc1cccnc1Cl)c1ccc2c(c1)OCCO2	Measles CPE 33
COc1ccc(N(CC(=O)Nc2cccc(C(C)=O)c2)S(C)(=O)=O)cc1OC	Measles CPE 92.5
O=C(c1ccc([N+](=O)[O-])cc1)N1CCN(c2cccc3[nH]ccc23)CC1	none (no result: Measles CPE, NPY-Y2 antag, NPY Y1 blocker)
COC(=O)c1nc(N)sc1-c1ccccc1	Rad51 HR inh 75.5
CC(=O)n1cc(N(C(=O)CCl)c2ccc([N+](=O)[O-])cc2)c2ccccc21	NPY2 pot ag 54.1, NPY-Y1 PAM-ag 69.4 (no result: Measles CPE, NPY-Y2 antag, NPY Y1 blocker)
CSc1ccccc1NS(=O)(=O)c1ccc2c(c1)OCCO2	none
COc1nc(N(CC(N)=O)S(=O)(=O)c2ccccc2)nc(C)c1Cl	Measles CPE 29
N#Cc1ccc(CSc2nnc(-c3cccnc3)n2-c2ccccc2)cc1	none
Cc1c(O)c(CN2CCCC2)cc2c1oc(=O)c1ccccc12	NPY2 pot ag 56.7, NPY-Y1 PAM-ag 64.8
CCc1nnc(NC(=O)CSc2nc3ccc(OC)cc3[nH]2)s1	none (no result: Measles CPE, NPY-Y2 antag)
COc1cc2c(cc1OC)-c1cc(NC3CCCCC3)nc(=O)n1CC2	NPY Y1 blocker 33
COc1ccc(/C=N/NC(=O)OC(C)(C)C)cc1OC	none
O=C(C1CCN(S(=O)(=O)c2cnc[nH]2)CC1)N(CCc1ccccc1)Cc1ccccc1	none (no result: Measles CPE, Rad51 HR inh, NPY-Y2 antag)
N=C1C(c2ccccc2)=C(O)CN1c1cccc(S(=O)(=O)NCc2ccco2)c1	none (no result: Measles CPE, NPY-Y2 antag, NPY Y1 blocker)
O=C(NCCN1CCOCC1)c1cc(Cl)ccc1[N+](=O)[O-]	Measles CPE 32.4
Cc1nc(N)c(CC(Br)CBr)c(Cl)n1 (centres undefined)	none (no result: Measles CPE, NPY-Y2 antag, NPY Y1 blocker)
COc1ccc(Cc2nnc(NC(=O)c3cccc(C)c3)s2)cc1	none (no result: Measles CPE, NPY-Y2 antag)
OC(COCC1COc2ccccc2O1)CN1CCN(c2ccccc2)CC1 (centres undefined)	NPY2 pot ag 34
Cc1cc(-c2[nH]nc3c2C(c2ccc(Cl)cc2)C(C#N)=C(N)O3)c(C)s1 (centres undefined)	NPY-Y2 antag 69.3, NPY Y1 blocker 58.9
COc1ccc(C(=O)c2ccc(N3CCN(C(=O)c4ccc(F)cc4)CC3)c(F)c2)cc1Br	Measles CPE 56
CCOc1ccc(NC(=S)Nc2ccc(OCc3ccccc3)cc2)cc1	Measles CPE 44

Screens (PubChem BioAssay)
